Reference: ChEMBL document CHEMBL1137507, “Discovery, synthesis, and structure-activity studies of tetrazole based growth hormone secretagogues” (Bioorg Med Chem Lett, 2007)

Legend:
[1] = molecular target: T1, Growth hormone secretagogue receptor type 1 (Homo sapiens, UniProt Q92847); assay: Displacement of [125I]ghrelin from human GHSR1a after 1 hr
Method in brief: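 Membranes (0.5 ug) from RAGE-based GHSR1a-expressing cells incubated 1 h with 0.02 nM [125I]ghrelin in 25 mM Hepes pH 7.2, 10 mM MgCl2, 2 mM EGTA, 0.1% BSA across a 12-point compound dose range; filtration over polyethylenimine-coated GFB plates, scintillation counting; four-parameter logistic fit, Ki via Cheng-Prusoff; typically tested on three separate occasions.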

[2] = molecular target: T1, Growth hormone secretagogue receptor type 1; assay: Agonist activity at human GHS receptor expressed in H4 glioma cells assessed as intracellular calcium concentration by FLIPR assay; type: functional, cell-based
[3] = molecular target: Growth hormone secretagogue receptor type 1 (Rattus norvegicus) (UniProt O08725); assay: Agonist activity at GHS receptor in intravenously dosed anesthetized Wistar rat after 15 mins; type: functional, organism-based
[4] = tested on: Canis familiaris; assay: Effect on GH level in Beagle dog at 10 mg/kg, po; type: functional, Canis lupus familiaris
Method in brief: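 Beagle dogs dosed orally at 10 mg/kg alongside vehicle controls; plasma GH followed to 120 min post-dose, read-out as mean peak GH level in ng/mL.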

[5] = Oral bioavailability in dog; type: ADME, organism-based, Canis lupus familiaris; settings: in vivo
[6] = Oral bioavailability in rat; type: ADME, organism-based; settings: in vivo

Sequence of Growth hormone secretagogue receptor type 1 (Rattus norvegicus) (O08725 whole entry): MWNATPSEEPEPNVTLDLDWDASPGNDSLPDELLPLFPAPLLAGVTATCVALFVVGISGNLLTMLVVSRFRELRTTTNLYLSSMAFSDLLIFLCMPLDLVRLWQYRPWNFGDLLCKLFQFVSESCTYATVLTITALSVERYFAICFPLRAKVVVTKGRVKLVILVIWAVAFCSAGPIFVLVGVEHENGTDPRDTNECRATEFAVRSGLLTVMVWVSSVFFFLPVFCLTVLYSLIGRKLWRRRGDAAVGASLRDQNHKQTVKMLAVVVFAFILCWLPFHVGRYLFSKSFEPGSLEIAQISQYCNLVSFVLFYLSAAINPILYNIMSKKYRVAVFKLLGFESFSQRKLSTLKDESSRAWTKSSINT
T1 sequence (Q92847 whole entry): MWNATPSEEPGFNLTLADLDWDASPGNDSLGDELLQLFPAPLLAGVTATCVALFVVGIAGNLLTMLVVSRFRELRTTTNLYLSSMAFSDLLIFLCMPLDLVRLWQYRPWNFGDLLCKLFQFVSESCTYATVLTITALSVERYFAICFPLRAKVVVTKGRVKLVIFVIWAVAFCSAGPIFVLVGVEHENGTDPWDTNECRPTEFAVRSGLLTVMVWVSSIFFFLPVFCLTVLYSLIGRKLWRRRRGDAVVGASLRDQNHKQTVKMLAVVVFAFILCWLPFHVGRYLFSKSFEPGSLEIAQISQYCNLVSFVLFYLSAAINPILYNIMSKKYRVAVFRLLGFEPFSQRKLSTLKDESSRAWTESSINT

Row | Structure (SMILES) | Ki [1] [nM] | EC50 [2] [nM] | ED50 [3] [µmol/kg] | bioavailability [5] [%] | bioavailability [6] [%] | Activity [4] [ng/mL]
1 | CC(C)(N)C(=O)N[C@H](COCc1ccccc1)c1nnn(Cc2ccccc2)n1 | 4750 | 1120 |  |  |  | 
2 | COC(=O)C(c1ccccc1)n1nnc([C@@H](COCc2ccccc2)NC(=O)C(C)(C)N)n1 (some centres not stated) | > 5000 | 3170 |  |  |  | 
3 | CCCCNC(=O)CCn1nnnc1[C@@H](COCc1ccccc1)NC(=O)C(C)(C)N | 2190 | 42 |  |  |  | 
4 | CC(C)(N)C(=O)N[C@H](COCc1ccccc1)c1nnn(Cc2ccccc2NS(C)(=O)=O)n1 | > 5000 | 426 |  |  |  | 
5 | COC(=O)CCn1nnnc1[C@@H](COCc1ccccc1)NC(=O)C(C)(C)N | 3380 | 43 |  |  |  | 
6 | CC(C)(N)C(=O)N[C@H](COCc1ccccc1)c1nnnn1CCC(=O)NCCCc1ccccc1 | 820 | 59 |  |  |  | 
7 | CC(C)(N)C(=O)N[C@H](COCc1ccccc1)c1nnnn1CC#N | 4170 | 29 |  |  |  | 
8 | CC(C)(N)C(=O)N[C@H](COCc1ccccc1)c1nnn(Cc2cccc(NS(C)(=O)=O)c2)n1 | > 5000 | 868 |  |  |  | 
9 | CC(C)(N)C(=O)N[C@H](COCc1ccccc1)c1nnn(CCc2ccccc2NS(C)(=O)=O)n1 | 2660 | 4110 |  |  |  | 
10 | CC(C)(N)C(=O)N[C@H](COCc1ccccc1)c1nnn(CC#N)n1 | > 5000 | 1520 |  |  |  | 
11 | CC(C)(N)C(=O)N[C@H](COCc1ccccc1)c1nnnn1CCC#N | 2940 | 30 | 0.0085 | 76 | 56 | 30
12 | CCCCNC(=O)CCn1nnnc1[C@@H](CCc1ccccc1)NC(=O)C(C)(C)N | 1370 | 49 |  |  |  | 
13 | CC(C)(N)C(=O)N[C@H](COCc1ccccc1)c1nnnn1CCC(=O)NCCc1ccccc1 | 780 | 27 |  |  |  | 
14 | CC(C)(N)C(=O)N[C@H](COCc1ccccc1)c1nnn(C/C=C/c2ccccc2)n1 | > 5000 | 517 |  |  |  | 
15 | CCCCNC(=O)CCCn1nnnc1[C@@H](COCc1ccccc1)NC(=O)C(C)(C)N | 1780 | 30 |  |  |  | 
16 | CN(c1ccccc1CCCn1nnc([C@@H](COCc2ccccc2)NC(=O)C(C)(C)N)n1)S(C)(=O)=O | 2390 | 107 |  |  |  | 
17 | COC(=O)CCCn1nnnc1[C@@H](COCc1ccccc1)NC(=O)C(C)(C)N | 2380 | 55 |  |  |  | 
18 | CC(C)(N)C(=O)N[C@H](COCc1ccccc1)c1nnnn1CCc1nnn[nH]1 | 5000 | 347 |  |  |  | 
19 | CC(C)(N)C(=O)N[C@H](COCc1ccccc1)c1nnn(Cc2ccc(NS(C)(=O)=O)cc2)n1 | > 5000 | 986 |  |  |  | 
20 | CC(C)(N)C(=O)N[C@H](COCc1ccccc1)c1nnn(CCc2cc3ccccc3n2S(C)(=O)=O)n1 | 1270 | 150 |  |  |  | 
21 | COC(=O)CCn1nnnc1[C@@H](Cc1c[nH]c2ccccc12)NC(=O)C(C)(C)N | > 5000 | 200 |  |  |  | 
22 | CC(C)(N)C(=O)N[C@H](COCc1ccccc1)c1nnn(CCCCC#N)n1 | > 5000 | 1860 |  |  |  | 
23 | CC(C)(N)C(=O)N[C@H](COCc1ccccc1)c1nnnn1CCCCC#N | 3120 | 35 |  |  |  | 
24 | CC(C)(N)C(=O)N[C@H](COCc1ccccc1)c1nnnn1CCCCCNS(C)(=O)=O | > 5000 | 75 |  |  |  | 
25 | CC(C)(N)C(=O)N[C@H](COCc1ccccc1)c1nnnn1CCCCCNC(=O)OCc1ccccc1 | 320 | 10 |  |  |  | 

Continued, in another order:

Row | Ki [1] [nM] | EC50 [2] [nM] | ED50 [3] [µmol/kg] | bioavailability [5] [%] | bioavailability [6] [%] | Structure (SMILES) | Activity [4] [ng/mL]
26 | 200 | 17 |  |  |  | CC(C)(N)C(=O)N[C@H](COCc1ccccc1)c1nnnn1CCCc1ccccc1 | 
27 | > 5000 | 116 |  |  |  | CC(C)(N)C(=O)N[C@H](COCc1ccccc1)c1nnnn1Cc1cccc(NS(C)(=O)=O)c1 | 
28 | 970 | 4 | > 0.0174 |  |  | CC(C)(N)C(=O)N[C@H](COCc1ccccc1)c1nnnn1CCc1cc2ccccc2n1S(C)(=O)=O | 
29 | 4450 | 390 |  |  |  | CC(C)(N)C(=O)N[C@H](COCc1ccccc1)c1nnnn1Cc1ccccc1NS(C)(=O)=O | 
30 | 1590 | 147 |  |  |  | CC(C)(N)C(=O)N[C@H](COCc1ccccc1)c1nnnn1CC1CN(S(C)(=O)=O)c2ccccc21 (some centres not stated) | 
31 | 1070 | 51 |  |  |  | CC(C)(N)C(=O)N[C@H](COCc1ccccc1)c1nnnn1CCC(=O)NCc1ccccc1 | 
32 | 470 | 20 |  |  |  | COC(=O)C(c1ccccc1)n1nnnc1[C@@H](COCc1ccccc1)NC(=O)C(C)(C)N (some centres not stated) | 
33 | 1720 | 14 |  |  |  | CN(c1ccccc1CCCn1nnnc1[C@@H](COCc1ccccc1)NC(=O)C(C)(C)N)S(C)(=O)=O | 
34 | > 5000 | 259 |  |  |  | CC(C)(N)C(=O)N[C@H](COCc1ccccc1)c1nnnn1Cc1ccc(NS(C)(=O)=O)cc1 | 
35 | > 5000 | 546 |  |  |  | CC(C)(N)C(=O)N[C@H](COCc1ccccc1)c1nnn(CC2Cc3ccccc3N2S(C)(=O)=O)n1 (some centres not stated) | 
36 | 1900 | 99 |  |  |  | CC(C)(N)C(=O)N[C@H](COCc1ccccc1)c1nnnn1Cc1ccccc1 | 
37 | 2200 | 67 |  |  |  | CC(C)(N)C(=O)N[C@H](COCc1ccccc1)c1nnnn1CCc1ccccc1NS(C)(=O)=O | 
38 | 190 | 12 | 0.0264 |  |  | CC(C)(N)C(=O)N[C@H](COCc1ccccc1)c1nnnn1C/C=C/c1ccccc1 | 
